The source of these data is ChEMBL document CHEMBL1123577, “Synthesis and structure-activity relationships of a series of aminopyridazine derivatives of gamma-aminobutyric acid acting as selective GABA-A antagonists” (J Med Chem, 1987).

Experiment [1] has as its target GABA-A receptor; anion channel. Briefly: Binding affinity, determined by its ability to displace the [3H]GABA from Gamma-aminobutyric acid A (GABA-A) receptor site of rat brain membranes. On the set-up: species or system Membrane.
The target of experiment [2] is GABA-A receptor; anion channel. Briefly: Inhibition of [3H]GABA binding to Gamma-aminobutyric acid A (GABA-A) receptor of rat brain membranes. Format: cell membranes, Membrane. Put shortly: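 Triton-treated whole-brain membranes from male Wistar rats (180–220 g), labelled with [3H]GABA at 2.9 nM. Compounds were first screened at 100 μM. Those inhibiting binding by more than 50% were run as dose-inhibition curves of four to eight concentrations in triplicate incubations, and IC50 was derived by log-probit analysis.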

A short description of experiment [3]: Inhibitory activity against sodium-dependent synaptosome uptake was determined. Format: functional, tissue-based, Brain.
For experiment [4], the target named is 4-aminobutyrate aminotransferase, mitochondrial (Homo sapiens, UniProt P80404). In words: Compound was tested for inhibition of Gamma-amino-N-butyrate transaminase.
Sequence of 4-aminobutyrate aminotransferase, mitochondrial (P80404 whole entry): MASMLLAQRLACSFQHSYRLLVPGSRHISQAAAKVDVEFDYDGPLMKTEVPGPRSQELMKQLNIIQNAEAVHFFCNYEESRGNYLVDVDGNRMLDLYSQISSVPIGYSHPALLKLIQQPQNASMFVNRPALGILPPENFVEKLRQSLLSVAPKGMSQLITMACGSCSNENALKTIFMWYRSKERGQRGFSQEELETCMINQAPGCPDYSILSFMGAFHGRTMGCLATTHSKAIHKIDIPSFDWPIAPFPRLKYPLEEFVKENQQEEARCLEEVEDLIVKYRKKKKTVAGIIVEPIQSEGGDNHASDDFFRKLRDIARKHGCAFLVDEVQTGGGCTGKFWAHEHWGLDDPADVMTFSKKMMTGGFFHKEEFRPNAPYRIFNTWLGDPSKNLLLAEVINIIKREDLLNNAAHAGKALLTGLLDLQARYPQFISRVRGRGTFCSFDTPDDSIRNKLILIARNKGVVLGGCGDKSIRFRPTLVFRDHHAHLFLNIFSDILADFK

The term Ki denotes a dissociation constant, usually derived from enzyme kinetics or from competition with a known ligand. Lower therefore signals tighter binding. By IC50 is commonly meant the concentration at which inhibition is half-maximal. Higher therefore signals weaker potency in that assay.

Turning to `NC(=O)NCCCC(=O)O`, in experiment [1], the affinity, expressed as Ki, was 100 µM. Still for that read-out and setting: the same measure for `Cc1cc(-c2ccc([N+](=O)[O-])cc2)n[n+](CCCC(=O)O)c1N`: 22.8 µM; for `Cc1cc(-c2ccccc2)n[n+](CCCC#N)c1N`: 20 µM. For `Cc1cc(-c2ccccc2)n[n+](CCCC(=O)O)c1N` [FAMIRAPRINIUM CHLORIDE], the Ki in experiment [1] was 2.3 µM. On to `Nc1ccc(-c2cccs2)n[n+]1CCCC(=O)O`, for which affinity in experiment [1] was put at a Ki of 0.58 µM. In turn, `CCOC(=O)CCC[n+]1nc(-c2ccccc2)cc(C)c1N` came in with a Ki in experiment [1] above 100 µM.

Compound `Nc1ccc(-c2ccc(F)cc2)n[n+]1CCCC(=O)O` returned a Ki in experiment [1] of 1.27 µM.

`Nc1cc(-c2ccccc2)cn[n+]1CCCC(=O)O` showed an inhibitory constant (Ki) in experiment [1] of 100 µM. Still for that read-out and setting: the same measure for `Cc1cc(-c2ccccc2)n[n+](CC(=O)O)c1N`: 62 µM; for `CCCN(CCC)CCCC(=O)O`: above 100 µM; for `CC12CC(=O)C3C(CCC4CC(O)CCC43C)C1CC(=N)N2` (configuration not stated): 0.047 µM. For `Nc1ccc(-c2ccc(Cl)cc2Cl)n[n+]1CCCC(=O)O`, the Ki in experiment [1] turned out to be 0.56 µM.

`O=C(O)CCCC1CCNC1` (configuration not stated): in experiment [1], the Ki is above 100 µM. Still for that read-out and setting: in the case of `C[N+]1(C)CCc2cc3c(cc2[C@H]1[C@@H]1OC(=O)c2c1ccc1c2OCO1)OCO3` it was 38 µM. In experiment [1], `COc1ccc(-c2cc(C)c(N)[n+](CCCC(=O)O)n2)cc1` registered an inhibitory constant (Ki) of 0.31 µM. `NC1C=CC(c2ccccc2)=NN1CCCC(=O)O` (configuration not stated): the affinity in experiment [1] corresponds to a Ki of 1.22 µM. In experiment [1], `Cc1cc(N)[n+](CCCC(=O)O)nc1-c1ccccc1` showed a Ki of 10.4 µM.

`Cc1cc(-c2ccccc2)nn(CCCC(=O)O)c1=O` returned a Ki in experiment [1] above 100 µM. Turning to `Nc1ccc(Cl)n[n+]1CCCC(=O)O`, the Ki in experiment [1] was 91.2 µM. In turn, `Nc1ccc(-c2ccccc2Cl)n[n+]1CCCC(=O)O` returned an inhibition constant (Ki) in experiment [1] of 1.37 µM. The same measure, in the same setting: in the case of `Cc1cc(-c2cccc(Cl)c2)n[n+](CCCC(=O)O)c1N` it was 0.45 µM. `O=C(O)Cc1c[nH]cn1` [IMIDAZOLE ACETIC ACID] showed an IC50 in experiment [2] of 0.9 µM.

Regarding `Cc1cc(-c2ccccc2)n[n+](C(C)CCC(=O)O)c1N` (configuration not stated), in experiment [1], the Ki was found to be 9 µM.

With `O=C(O)CCc1c[nH]cn1`, the IC50 in experiment [2] was found to be 290 µM.

Turning to `N/C(S)=N\CC(=O)O`, the 50% inhibitory concentration (IC50) in experiment [2] turned out to be 18 µM. In experiment [3], `[N-]=[N+]=Nc1ccc(/C(N)=N/CCCC(=O)O)cc1` showed a Ki of 8 µM.

Take `Cc1ccc(-c2cc(C)c(N)[n+](CCCC(=O)O)n2)cc1`: the Ki in experiment [1] stood at 0.55 µM. With `N=C(N)SCCC(=O)O`, the half-maximal inhibitory concentration (IC50) in experiment [2] was determined as 29 µM. Turning to `Cc1cc(-c2ccccc2)n[n+](CCCCC(=O)O)c1N`, the Ki in experiment [1] was found to be 10 µM. Regarding `N#CCCC[n+]1nc(-c2ccccc2)ccc1N`, the affinity in experiment [1], expressed as Ki, was 91 µM. The same measure, in the same setting: the same measure for `Cc1cc(-c2ccc(O)cc2)n[n+](CCCC(=O)O)c1N`: 0.43 µM; for `Cc1cc(-c2ccccc2Cl)n[n+](CCCC(=O)O)c1N`: 2.14 µM; for `Cc1cc(-c2cccc3ccccc23)n[n+](CCCC(=O)O)c1N`: 2.64 µM. The same measure, in the same setting: in the case of `Nc1ccc(-c2ccc(Cl)cc2)n[n+]1CCCC(=O)O` it was 0.28 µM; in that of `CC(C)(C)C(=O)ONCCCC(=O)O`, 100 µM.

`Cc1ccn[n+](CCCC(=O)O)c1N` displayed a Ki in experiment [1] of 31.9 µM. The compound `N=C(N)NCCC(=O)O` [OMPENACLID] came in with an IC50 in experiment [2] of 1.8 µM.

Turning to `N=C(N)NCC(=O)O` [GUANIDINO ACETATE], the IC50 in experiment [2] was found to be 2.1 µM. Consider `Nc1ccc(C2CCCCC2)n[n+]1CCCC(=O)O`, for which the Ki in experiment [1] stood at 3.74 µM.

As to `O=C(O)CNC(=S)Nc1ccccc1`, the affinity in experiment [4], expressed as Ki, was 91 µM.

As for `N#CCCC[n+]1nc(-c2ccccc2)cc(-c2ccccc2)c1N`, the Ki in experiment [1] was 91 µM. Same read-out and setting: in the case of `Oc1onc2c1CCNCC2` it was 50 µM; in that of `Nc1ccc(-c2ccc([N+](=O)[O-])cc2)n[n+]1CCCC(=O)O`, 1.37 µM. The same measure, in the same setting: in the case of `CC(C)Cc1ccc(N)[n+](CCCC(=O)O)n1` it was 22.3 µM; in that of `Cc1cc(-c2ccccc2)n[n+](CCC(C)C(=O)O)c1N` (configuration not stated), 7 µM; in that of `Cc1n[n+](CCCC(=O)O)c(N)cc1-c1ccccc1`, 10.6 µM.

Take `Cc1cc(-c2ccccc2)n[n+](CCC(=O)O)c1N`: the affinity in experiment [1] corresponds to a Ki of 7 µM. In the case of `Cc1cc(-c2ccccc2)n[n+](CCCCCC(=O)O)c1N`, in experiment [1], the inhibition constant Ki came out at 12.7 µM. On the same count and under the same terms, in the case of `Nc1ccc(-c2ccsc2)n[n+]1CCCC(=O)O` it was 2.37 µM.

In the case of `NC1C(c2ccccc2)=CC(c2ccccc2)=NN1CCCC(=O)O` (configuration not stated), the Ki in experiment [1] turned out to be 100 µM. With `Nc1nc(CCC(=O)O)cs1`, in experiment [2], the IC50 was 68 µM.

In experiment [1], `Cc1cc(-c2ccccc2)n[n+](CCCC(N)=O)c1N` gave a Ki of 91 µM.
